Experiments:
[1] = organism: Mus musculus; test: Anticonvulsant activity against audiogenic seizures in DBA/2 mice in clonic phase.; format: functional
Method in brief: (§1)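 DBA/2 mice (8–12 g, 22–25 days), groups of 10, given ip doses of 3.3–200 µmol/kg in 50% DMSO/50% saline. Auditory stimulation 30 min later after 60 s habituation under a dome. Incidence of each seizure phase scored. ED50 by Litchfield–Wilcoxon, at least 32 animals, 95% confidence limits.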

[2] = Anticonvulsant activity against audiogenic seizures in DBA/2 mice in tonic phase; format: functional; conditions: Mus musculus; method in brief: as §1
[3] = Toxicity assessed by Rotarod test (locomotor deficit) in mice.; format: organism-based; conditions: mouse, in vivo
Method in brief: (§2)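 Male Swiss mice (20–26 g), groups of 10, trained on a 3-cm rotarod at 8 rpm. Tested 30 min after ip dosing; impairment defined as failure to stay on for 2 min. TD50 by Litchfield–Wilcoxon, at least 32 animals, 95% confidence limits.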

[4] = Protective index as the ratio of TD50 to ED50 (from the clonic phase of the audiogenic seizures).; conditions: for selectivity ratio: read-out: PI
Method in brief: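 Ratio of rotarod TD50 to ED50 from the clonic phase of audiogenic seizures in DBA/2 mice, both after ip dosing.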

[5] = Partition coefficient (logP); format: physicochemical; conditions: octanol/water
Method in brief: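 log P calculated with XLOGP 2.0, not measured.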

[6] = Locomotion assessed by Rotarod test in mice; format: organism-based; conditions: mouse, in vivo; method in brief: as §2
[7] = Protective index as the ratio of TD50 value to that of ED50 value (from the clonic phase of the audiogenic seizures).; format: functional
Method in brief: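 PI = TD50/ED50. TD50 from rotarod (3 cm, 8 rpm; failure to stay on for 2 min) in male Swiss mice 30 min after ip dosing; ED50 from clonic phase of audiogenic seizures in DBA/2 mice 30 min after ip dosing (50% DMSO/saline). Both by Litchfield–Wilcoxon, ≥32 animals each.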

[8] = organism: Rattus norvegicus; test: Percentage reduction of ATPA evoked currents at a concentration of 100 uM in cerebellar neurons
[9] = Percentage reduction of ATPA evoked currents at a concentration of 100 uM in cerebellar neurons; format: functional
Method in brief: (§3)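 Whole-cell voltage clamp of rat cerebellar granule neurons cultured 7 days (7–8-day-old Sprague–Dawley pups; Ara-C 10 µM from 24 h). External solution pH 7.4. KA or ATPA and test agent all applied at 100 µM by Y-tube, DMSO final below 1%. Mean ± SE of at least 10 cells.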

[10] = Percentage reduction of KA (kainate) evoked currents at a concentration of 100 uM in cerebellar neurons; format: functional; method in brief: as §3
[11] = tested on: Mus musculus; test: Anticonvulsant activity against AMPA induced seizures in DBA/2 mice after intracerebro ventricular administration at the CD97 for clonus (9.7 nmol) (95% confidence limits); format: functional; conditions: central
[12] = tested on: Mus musculus; test: Anticonvulsant activity against AMPA induced seizures in DBA/2 mice after intracerebro ventricular administration at the CD97 for tonus (11.7 nmol) (95% confidence limits); format: functional; conditions: central
[13] = tested on: Mus musculus; test: Anticonvulsant activity against KA induced seizures in DBA/2 mice at a dose of 32 mg/kg at CD97 after intraperitoneal administration (95% confidence limits); format: functional; conditions: ip
[14] = organism: Mus musculus; test: Anticonvulsant activity against MES induced seizures in swiss mice in tonic phase (95% confidence limits); format: functional
Method in brief: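 Swiss mice dosed ip in 50% DMSO/50% saline, then shocked via ear-clip electrodes (50 mA, 20 ms pulse width, 35 Hz, 400 ms). Protection defined as abolition of tonic hindlimb extension. Four to five doses, 8–10 mice each; ED50 by Litchfield–Wilcoxon with 95% confidence limits.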

[15] = organism: Mus musculus; test: Anticonvulsant activity against PTZ induced seizures in swiss mice in clonic phase (95% confidence limits); format: functional
[16] = tested on: Mus musculus; test: Anticonvulsant activity against audiogenic seizures in DBA/2 mice in clonic phase after 120 min intraperitoneal administration (95% confidence limit in parentheses); format: functional; conditions: ip, 2 h
Method in brief: (§4)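 Time course: DBA/2 mice (8–12 g, 22–25 days) dosed ip in 50% DMSO/50% saline and challenged with sound 15 to 120 min after dosing. Clonic phase scored; ED50 in µmol/kg by Litchfield–Wilcoxon with 95% confidence limits. Between-compound differences at each time by Litchfield–Wilcoxon (*p<0.05, **p<0.01).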

[17] = tested on: Mus musculus; test: Anticonvulsant activity against audiogenic seizures in DBA/2 mice in clonic phase after 15 min intraperitoneal administration (95% confidence limit in parentheses); format: functional; conditions: ip, 0.25 h; method in brief: as §4
[18] = tested on: Mus musculus; test: Anticonvulsant activity against audiogenic seizures in DBA/2 mice in clonic phase after 30 min intraperitoneal administration (95% confidence limit in parentheses)**indicates p<0.01; format: functional; conditions: ip, 0.5 h
Method in brief: (§5)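 DBA/2 mice (8–12 g, 22–25 days old), genetically sound-susceptible, groups of 10. Dosed ip (0.1 mL/10 g) as fresh solution in 50% DMSO/50% saline, doses 3.3-200 μmol/kg; auditory stimulation after 60 s habituation under dome, at 30 min (time-course: 15–120 min post-dose).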

[19] = tested on: Mus musculus; test: Anticonvulsant activity against audiogenic seizures in DBA/2 mice in clonic phase after 45 min intraperitoneal administration (95% confidence limit in parentheses)**indicates p<0.01; format: functional; conditions: ip, 0.75 h; method in brief: as §5
[20] = tested on: Mus musculus; test: Anticonvulsant activity against audiogenic seizures in DBA/2 mice in clonic phase after 60 min intraperitoneal administration (95% confidence limit in parentheses)**indicates p<0.01; format: functional; conditions: ip, 1 h; method in brief: as §5
[21] = tested on: Mus musculus; test: Anticonvulsant activity against audiogenic seizures in DBA/2 mice in clonic phase after 90 min intraperitoneal administration (95% confidence limit in parentheses)*indicates p<0.05; format: functional; conditions: ip, 1.5 h; method in brief: as §4
[22] = organism: Mus musculus; test: Anticonvulsant activity against audiogenic seizures in DBA/2 mice in tonic phase (95% confidence limit in parentheses); format: functional; method in brief: as §5
[23] = organism: Rattus norvegicus; test: Percentage reduction of ATPA evoked currents at a concentration of 100 uM in cerebellar neurons; remark: listed apart in the source
[24] = organism: Rattus norvegicus; test: Percentage reduction of KA (kainate) evoked currents at a concentration of 100 uM in cerebellar neurons
[25] = organism: Rattus norvegicus; test: as above; remark: listed apart in the source

Row | SMILES | ED50 [1] [µmol/kg] | ED50 [2] [µmol/kg] | TD50 [3] [µmol/kg] | selectivity ratio [4] | logP ([5]; read-out: logP) | other results
1 | CCCCOC(=O)Cc1cc2c(cc1/C(=N/NC(=O)NC)c1ccc(N)cc1)OCO2 | 66.2 | 39.8 | 179 | 2.7 | 3.81 | –
2 | CNC(=O)N/N=C(\c1ccc(N)cc1)c1cc2c(cc1CC(=O)OC)OCO2 (stereo in doubt; 29) | 10.4 | 9.51 | 38.6 | 3.7 | 2.99 | –
3 | CCCCNC(=O)N1N=C(c2ccc(N)cc2)c2cc3c(cc2CC1=O)OCO3 | – | – | 108 | 2.8 | 3.34 | –
4 | CNC(=O)NC(=O)Cc1ccc2c(c1)OCO2 | 87.8 | 74.4 | 219 | 2.5 | 1.09 | –
5 | CCCCNC(=O)N/N=C(\c1ccc(N)cc1)c1cc2c(cc1CC(=O)OC)OCO2 | 65 | 38.2 | 188 | 2.9 | 3.81 | –
6 | CCCCOC(=O)Cc1cc2c(cc1/C(=N/NC(=O)NCC)c1ccc(N)cc1)OCO2 | 53.1 | 38.7 | 117 | 2.2 | 4.24 | –
7 | CCNC(=O)N/N=C(\c1ccc(N)cc1)c1cc2c(cc1CC(=O)OC)OCO2 | 30.3 | 32.8 | 113 | 3.7 | 2.89 | –
8 | CCCOC(=O)Cc1cc2c(cc1/C(=N/NC(=O)NC)c1ccc(N)cc1)OCO2 | 18 | 8.93 | 68.5 | 3.8 | 3.24 | –
9 | CNC(=O)N1N=C(c2ccc(N)cc2)c2cc3c(cc2CC1=O)OCO3 | – | – | – | – | 1.99 | TD50 [6]: 48.6 µmol/kg; PI [7]: 3.9; Reduction [8]: 50%
10 | CCCNC(=O)N1N=C(c2ccc(N)cc2)c2cc3c(cc2CC1=O)OCO3 | – | – | 182 | 2.6 | 2.77 | –
11 | COC(=O)Cc1cc2c(cc1Cc1ccc(N)cc1)OCO2 | 54.3 | 47.7 | 169 | 3.1 | 2.68 | –
12 | CCNC(=O)N/N=C(\c1ccc(N)cc1)c1cc2c(cc1CC(=O)OCC)OCO2 | 84.4 | 60.8 | 227 | 2.7 | 3.31 | –
13 | Nc1ccc(C2=NNC(=O)Cc3cc4c(cc32)OCO4)cc1 | – | – | – | 6.3 | 2.58 | Reduction [8]: 94%
14 | CNC(=O)NC(=O)Cc1cc2c(cc1C(=O)c1ccc(N)cc1)OCO2 | 39.5 | 28.9 | 134 | 3.4 | 1.82 | –
15 | CNC(=O)NC(=O)Cc1cc2c(cc1Cc1ccc(N)cc1)OCO2 | 9.28 | 7.65 | 33.3 | 3.6 | 2.23 | Reduction [9]: 32%; Reduction [10]: 54%
16 | CCNC(=O)N1N=C(c2ccc(N)cc2)c2cc3c(cc2CC1=O)OCO3 | – | – | 134 | 3.8 | 2.41 | –
17 | CCCOC(=O)Cc1cc2c(cc1/C(=N/NC(=O)NCC)c1ccc(N)cc1)OCO2 | 55.5 | 40.3 | 187 | 3.4 | 3.67 | –
18 | CNC(=O)N/N=C(\c1ccc(N)cc1)c1cc2c(cc1CC(=O)OC)OCO2 (stereo in doubt; 10) | – | – | – | – | – | ED50 [11]: 13.9 µmol/kg; ED50 [12]: 8.9 µmol/kg; ED50 [13]: 16.6 µmol/kg; ED50 [14]: 15.7 µmol/kg; ED50 [15]: 14.7 µmol/kg; ED50 [16]: 36.8 µmol/kg; ED50 [17]: 24.1 µmol/kg; ED50 [18]: 7.87 µmol/kg; ED50 [19]: 7.75 µmol/kg; TD50 [6]: 28.3 µmol/kg; PI [4]: 3.6; ED50 [20]: 10.2 µmol/kg; ED50 [21]: 25.5 µmol/kg; ED50 [22]: 4.62 µmol/kg; logP [5]: 2.46; Reduction [23]: 75%; Reduction [24]: 60%
19 | CCOC(=O)Cc1cc2c(cc1/C(=N/NC(=O)NC)c1ccc(N)cc1)OCO2 | 28.8 | 10.9 | 95.1 | 3.3 | 2.89 | –
20 | CCCNC(=O)N/N=C(\c1ccc(N)cc1)c1cc2c(cc1CC(=O)OC)OCO2 | 57.1 | 42.8 | 177 | 3.1 | 3.24 | –
21 | CC1=NN=C(c2ccc(N)cc2)c2cc3c(cc2C1)OCO3 [GYKI-52466] | – | – | – | 2.1 | 3.51 | Reduction [8]: 45%; Reduction [25]: 47%

Reference: ChEMBL document CHEMBL1135822, “Novel potent AMPA/kainate receptor antagonists: synthesis and anticonvulsant activity of a series of 2-[(4-alkylsemicarbazono)-(4-amino-phenyl)methyl]-4,5-methylenedioxyphenylacetic acid alkyl esters” (J Med Chem, 2002)
